Converted amounts (≈) assume the structure as drawn.
Columns and labels:
[1] = Volume of distribution at steady state in BALB/c mouse at 0.2 mg/kg, iv and 1 mg/kg, po by LC/MS/MS analysis; settings: in vivo, read-out: Vdss
[2] = target: T1, Prostaglandin D2 receptor 2 (Homo sapiens, UniProt Q9Y5Y4); assay: Displacement of [3H]PGD2 from human CRTH2 expressed in chinese hamster CHO cells by liquid scintillation counting; type: cell-based
T1 sequence (Q9Y5Y4 whole entry): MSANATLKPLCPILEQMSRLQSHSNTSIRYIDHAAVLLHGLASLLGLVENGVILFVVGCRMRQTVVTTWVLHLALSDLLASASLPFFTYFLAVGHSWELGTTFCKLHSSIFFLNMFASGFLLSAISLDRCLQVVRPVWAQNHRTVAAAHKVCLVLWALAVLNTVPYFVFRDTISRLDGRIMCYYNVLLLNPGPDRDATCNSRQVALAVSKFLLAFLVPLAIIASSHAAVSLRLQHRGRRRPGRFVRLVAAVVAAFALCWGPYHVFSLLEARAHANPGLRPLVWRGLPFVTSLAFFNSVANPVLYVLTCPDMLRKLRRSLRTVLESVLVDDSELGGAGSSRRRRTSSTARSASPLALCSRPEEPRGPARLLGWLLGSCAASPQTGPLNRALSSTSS
Procedure, shortened: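 Scintillation proximity competition assay: 2–5 μg human CRTH2 cell membranes, 1.5 nM [3H]PGD2, WGA-SPA beads, 10 mM HEPES/KOH pH 7.4, 10 mM MnCl2, protease inhibitors, 1% DMSO; 90 min, room temperature, shaking. Nonspecific binding defined with 1 μM PGD2. Ki by Cheng–Prusoff, mean of ≥3 independent dose–response experiments.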

[3] = Lipophilicity, log D of the compound at pH 7.4; type: physicochemical; settings: buffer
[4] = Clearance in BALB/c mouse at 0.2 mg/kg, iv and 1 mg/kg, po by LC/MS/MS analysis; type: ADME, organism-based; settings: in vivo
Procedure, shortened: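 Low-dose cassette PK in mouse: 0.2 mg/kg iv and 1 mg/kg po.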

[5] = target: T1, Prostaglandin D2 receptor 2; assay: Antagonist activity at human CRTH2 expressed in […] by cellular dielectric spectroscopy in the presence of PGD2 and 0.1% BSA; type: functional, cell-based
Procedure, shortened: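 CHO-CRTH2 cells grown in HAM's F12 with 10% FCS and 400 μg/mL Geneticin, seeded at 100000 cells/well, 24 h at 37 °C. Washed in HBSS plus 10 mM HEPES pH 7.4 with 1% DMSO and 0.1% BSA. Compound added, then PGD2 at its EC80.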

[6] = Kinetic solubility of the compound in 2% DMSO; type: physicochemical; settings: read-out: Kinetic_solubility
[7] = Kinetic solubility of the compound in phosphate buffered saline; type: physicochemical; settings: read-out: Kinetic_solubility
[8] = Half life in BALB/c mouse at 1 mg/kg, po by LC/MS/MS analysis; type: ADME, organism-based; design: dose 1 mg/kg, route oral; settings: in vivo
[9] = Percentage unbound in human plasma; type: ADME, cell-free
[10] = Oral bioavailability in BALB/c mouse at 1 mg/kg by LC/MS/MS analysis; type: ADME, organism-based; settings: in vivo
Procedure, shortened: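 Oral bioavailability in mouse from a 1 mg/kg po dose given in a cocktail (cassette) experiment.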

[11] = Apparent permeability across human Caco2 cells at 1 uM after 2 hrs by LC/MS/MS analysis; type: ADME, cell-based; settings: Caco-2
[12] = Intrinsic clearance in human liver microsomes assessed per mg of protein at 1 uM by LC/MS/MS analysis; type: ADME, Microsome
[13] = Percentage unbound in mouse plasma; type: ADME, cell-free
[14] = target: T1, Prostaglandin D2 receptor 2; assay: Antagonist activity at human CRTH2 expressed in human CHO cells by cellular dielectric spectroscopy
[15] = Half life in BALB/c mouse at 0.2 mg/kg, iv by LC/MS/MS analysis; type: ADME, organism-based; design: dose 0.2 mg/kg, route intravenous; settings: in vivo
[16] = target: T2, Prostaglandin D2 receptor 2 (Mus musculus, UniProt Q9Z2J6); assay: Displacement of [3H]PGD2 from mouse CRTH2 expressed in human HEK cells by liquid scintillation counting; type: cell-based, HEK293
T2 sequence (Q9Z2J6 whole entry): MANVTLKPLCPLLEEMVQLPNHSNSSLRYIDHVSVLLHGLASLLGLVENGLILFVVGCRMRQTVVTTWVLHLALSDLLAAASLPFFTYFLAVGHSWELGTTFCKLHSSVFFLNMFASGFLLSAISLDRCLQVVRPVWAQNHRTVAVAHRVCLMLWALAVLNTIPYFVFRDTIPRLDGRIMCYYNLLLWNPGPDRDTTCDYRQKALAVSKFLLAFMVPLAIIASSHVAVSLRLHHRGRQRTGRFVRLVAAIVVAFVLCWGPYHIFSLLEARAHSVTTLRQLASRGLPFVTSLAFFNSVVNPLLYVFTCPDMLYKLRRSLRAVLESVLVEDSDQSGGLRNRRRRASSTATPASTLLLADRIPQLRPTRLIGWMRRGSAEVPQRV
Procedure, shortened: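 Mouse CRTH2 cDNA stably expressed in HEK293(EBNA) cells (hygromycin-selected) and membranes made by nitrogen cavitation. SPA competition uses 2–5 μg membranes, 1.5 nM [3H]PGD2, HEPES/KOH pH 7.4 with 10 mM MnCl2, 1% DMSO, 90 min at room temperature. Nonspecific binding defined with 1 μM PGD2. Ki by Cheng–Prusoff, ≥3 independent experiments.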

[17] = target: T1, Prostaglandin D2 receptor 2; assay: Displacement of [3H]PGD2 from human CRTH2 expressed in chinese hamster CHO cells by liquid scintillation counting in the presence of 0.1% BSA; type: cell-based
Procedure, shortened: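 Scintillation proximity assay on 2–5 μg human CRTH2 membranes with WGA-SPA beads and 1.5 nM [3H]PGD2. Buffer: 10 mM HEPES/KOH pH 7.4, 10 mM MnCl2, protease inhibitors, 1% DMSO, 0.1% BSA. Incubated 90 min at room temperature with shaking. Nonspecific binding defined with 1 μM PGD2. Ki by Cheng–Prusoff, mean of at least three independent dose–response experiments.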

[18] = species on record: Rattus norvegicus; assay: Inhibition of rat GABA gated chloride ion channel at 10 uM
Procedure, shortened: (§1)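 Selectivity screen: panel of 50 receptor and ion-channel targets, tested at 10 μM; EP2 by binding assay; GABA-gated Cl− channel from rat. Result expressed as % inhibition.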

[19] = target: Prostaglandin E2 receptor EP2 subtype (Homo sapiens) (UniProt P43116); assay: Inhibition of EP2 receptor at 10 uM
Procedure, shortened: as §1

[20] = Percentage unbound in rat plasma; type: ADME, cell-free
[21] = Intrinsic clearance in rat liver microsomes assessed per mg of protein at 1 uM by LC/MS/MS analysis; type: ADME, Microsome
[22] = target: Cytochrome P450 2C9 (Homo sapiens, UniProt P11712); assay: Inhibition of human recombinant CYP2C9 expressed in baculovirus infected insect cells preincubated for 15 mins measured after 30 mins by luminescence analysis; type: ADME
[23] = system: Mus musculus; assay: Antiinflammatory activity in BALB/c mouse contact hypersensitivity model assessed as inhibition of FITC-mediated ear swelling at 3 mg/kg, po administered 1 hr prior to and 7 hrs after the FITC-challenge measured 24 hrs after final dose; type: functional
Procedure, shortened: (§2)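 Female 9-week-old BALB/c mice sensitized on days 0 and 1 with 0.5% FITC in acetone/dibutyl phthalate (sham group: vehicle only). Right ear challenged on day 6 with 0.5% FITC. Compound given by oral gavage 1 h before and 7 h after challenge. Ear thickness measured before and 24 h after challenge. Reported as mean % inhibition ± SEM.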

[24] = target: Aldo-keto reductase family 1 member B1 (Homo sapiens, UniProt P15121); assay: Antagonist activity at AR; type: functional
[25] = Oral bioavailability in BALB/c mouse at 5 mg/kg by LC/MS/MS analysis; type: ADME, organism-based; settings: in vivo
Procedure, shortened: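 Mouse PK after a 5 mg/kg oral dose.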

[26] = Solubility of the compound at pH 7.4; type: physicochemical; settings: buffer
[27] = target: T1, Prostaglandin D2 receptor 2; assay: Antagonist activity human CRTH2 expressed in chinese hamster CHO cells assessed as inhibition of PGD2-induced [35S]GTPgamma binding by liquid scintillation counting; type: functional, cell-based
Procedure, shortened: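 10 μg human CRTH2 membranes in 20 mM HEPES/KOH pH 7.4, 10 mM MgCl2, 10 μg/mL saponin, 3 μM GDP, 150 mM NaCl, 2% DMSO, 30 °C. Preincubated 10 min, then 0.15 nM [35S]GTPγS for 30 min; stopped by centrifugation. Antagonism tested against 80 nM PGD2. Nonspecific binding with 10 μM GTPγS. Run without BSA.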

[28] = Half life in BALB/c mouse at 1 mg/kg, iv by LC/MS/MS analysis; type: ADME, organism-based; design: dose 1 mg/kg, route intravenous; settings: in vivo
[29] = Half life in BALB/c mouse at 5 mg/kg, po by LC/MS/MS analysis; type: ADME, organism-based; design: dose 5 mg/kg, route oral; settings: in vivo
[30] = Solubility of the compound at pH 1.2; type: physicochemical; settings: buffer
[31] = AUC in BALB/c mouse at 5 mg/kg, po by LC/MS/MS analysis; type: ADME, organism-based; design: dose 5 mg/kg, route oral; settings: plasma
[32] = Clearance in BALB/c mouse at 5 mg/kg, po by LC/MS/MS analysis; type: ADME, organism-based; design: dose 5 mg/kg, route oral; settings: in vivo
[33] = target: T3, Prostaglandin D2 receptor (Homo sapiens, UniProt Q13258); assay: Binding affinity to DP1
T3 sequence (Q13258 whole entry): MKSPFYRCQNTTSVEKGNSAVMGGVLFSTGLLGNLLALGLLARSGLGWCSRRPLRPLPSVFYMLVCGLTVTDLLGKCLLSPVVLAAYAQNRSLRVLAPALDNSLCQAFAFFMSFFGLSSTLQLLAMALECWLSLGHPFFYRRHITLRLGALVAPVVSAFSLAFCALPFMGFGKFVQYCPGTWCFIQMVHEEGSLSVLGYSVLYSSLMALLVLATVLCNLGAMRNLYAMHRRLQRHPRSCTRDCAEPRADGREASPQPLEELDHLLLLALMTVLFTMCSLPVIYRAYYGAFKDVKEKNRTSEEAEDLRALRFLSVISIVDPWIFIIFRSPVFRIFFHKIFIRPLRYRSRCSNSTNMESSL

[34] = system: Mus musculus; assay: Antiinflammatory activity in BALB/c mouse model assessed as inhibition of ovalbumin-induced eosinophil accumulation in bronchoalveolar lavage fluid at 10 mg/kg, po administered 1 hr prior to and 7 hrs after ovalbumin challenge for 3 days measured 8 hrs after final dose by cell counting; type: functional; settings: Lung
Procedure, shortened: (§3)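 Compound given by oral gavage 1 h before and 7 h after each challenge. BAL taken 8 h after the last challenge. Total cells counted by hemocytometer; eosinophils counted on DiffQuik-stained cytospins. Reported as mean % inhibition ± SEM.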

[35] = system: Mus musculus; assay: Antiinflammatory activity in BALB/c mouse model assessed as inhibition of ovalbumin-induced eosinophil accumulation in bronchoalveolar lavage fluid at 3 mg/kg, po administered 1 hr prior to and 7 hrs after ovalbumin challenge for 3 days measured 8 hrs after final dose by cell counting; type: functional; settings: Lung
Procedure, shortened: as §3

[36] = system: Mus musculus; assay: Antiinflammatory activity in BALB/c mouse model assessed as inhibition of ovalbumin-induced eosinophil accumulation in bronchoalveolar lavage fluid at 30 mg/kg, po administered 1 hr prior to and 7 hrs after ovalbumin challenge for 3 days measured 8 hrs after final dose by cell counting; type: functional; settings: Lung
Procedure, shortened: as §3

[37] = target: T3, Prostaglandin D2 receptor; assay: Antagonist activity at DP1 by cAMP functional assay
Procedure, shortened: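 DP1 functional antagonism measured in a cAMP assay.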

[38] = system: Mus musculus; assay: Antiinflammatory activity in BALB/c mouse contact hypersensitivity model assessed as inhibition of FITC-mediated ear swelling at 30 mg/kg, po administered 1 hr prior to and 7 hrs after the FITC-challenge measured 24 hrs after final dose; type: functional
Procedure, shortened: as §2

[39] = system: Mus musculus; assay: Antiinflammatory activity in BALB/c mouse contact hypersensitivity model assessed as inhibition of FITC-mediated ear swelling at 10 mg/kg, po administered 1 hr prior to and 7 hrs after the FITC-challenge measured 24 hrs after final dose; type: functional
Procedure, shortened: as §2

Sequence of Prostaglandin E2 receptor EP2 subtype (Homo sapiens) (P43116 whole entry): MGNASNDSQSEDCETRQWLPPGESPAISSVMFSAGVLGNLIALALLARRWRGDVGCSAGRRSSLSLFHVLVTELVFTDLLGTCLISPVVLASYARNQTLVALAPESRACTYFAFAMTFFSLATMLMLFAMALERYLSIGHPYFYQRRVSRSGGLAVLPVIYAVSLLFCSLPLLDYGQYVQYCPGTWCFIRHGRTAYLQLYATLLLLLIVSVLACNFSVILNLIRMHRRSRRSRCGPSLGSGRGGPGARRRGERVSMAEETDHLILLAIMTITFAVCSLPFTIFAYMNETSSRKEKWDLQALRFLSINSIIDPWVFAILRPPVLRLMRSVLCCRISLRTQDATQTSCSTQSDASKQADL
Sequence of Cytochrome P450 2C9 (P11712 whole entry): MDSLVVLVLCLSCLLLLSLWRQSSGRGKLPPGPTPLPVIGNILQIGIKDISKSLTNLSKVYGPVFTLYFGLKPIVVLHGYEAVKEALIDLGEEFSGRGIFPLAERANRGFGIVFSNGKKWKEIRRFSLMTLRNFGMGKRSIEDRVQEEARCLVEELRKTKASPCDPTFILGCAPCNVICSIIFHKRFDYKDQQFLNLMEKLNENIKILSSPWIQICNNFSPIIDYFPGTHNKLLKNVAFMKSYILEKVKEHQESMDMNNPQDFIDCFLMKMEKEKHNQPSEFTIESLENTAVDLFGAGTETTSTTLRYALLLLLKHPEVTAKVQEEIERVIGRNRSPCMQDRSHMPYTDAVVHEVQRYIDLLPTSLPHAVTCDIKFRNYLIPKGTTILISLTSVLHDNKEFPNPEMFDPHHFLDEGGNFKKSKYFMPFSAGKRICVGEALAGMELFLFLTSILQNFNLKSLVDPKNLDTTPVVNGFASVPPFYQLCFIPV

## O=C(O)COc1ccc(Cl)cc1C#Cc1cccc(Cl)c1
[1]
  Vd: 0.3 L/kg
[2]
  Ki: 0.029 µM
[3]
  logD: 0.5
[4]
  clearance: 16.7 mL/min/kg
[5]
  IC50: 1.2 µM
[6]
  solubility kinetic: > 200 µM
[7]
  solubility kinetic: > 200 µM
[8]
  half-life: 1.6 h
[9]
  fraction unbound: < 0.003
[10]
  bioavailability: 82%
[11]
  Papp at 2 h, 1 µM: 18.4 ×10⁻⁶ cm/s
[12]
  microsomal CLint at 1 µM: 12 µL/min/mg
[13]
  fraction unbound: < 0.003
[14]
  IC50: 0.114 µM
[15]
  half-life: 0.3 h
[16]
  Ki: 0.0374 µM
[17]
  IC50: 0.029 µM
[18]
  inhibition: 76%
[19]
  inhibition: 66%
[20]
  fraction unbound: < 0.003
[21]
  microsomal CLint at 1 µM: 27 µL/min/mg
[22]
  IC50: 1.44 µM

## CCCS(=O)(=O)c1ccc(C)c(C#Cc2cc(Cl)ccc2OCC(=O)O)c1
[2]
  Ki: 0.002 µM
[23]
  inhibition in vivo at 3 mg/kg: 23%
[24]
  IC50: 0.172 µM
[9]
  fraction unbound: 0.004
[25]
  bioavailability: 80%
[11]
  Papp at 2 h, 1 µM: 5.2 ×10⁻⁶ cm/s
[12]
  microsomal CLint at 1 µM: < 10 µL/min/mg
[26]
  solubility: 242 µg/mL (≈ 595 µM)
[27]
  IC50: 0.007 µM
[28]
  half-life: 1.7 h
[29]
  half-life: 3.9 h
[13]
  fraction unbound: 0.008
[30]
  solubility: < 2 µg/mL
[31]
  AUC: 3730 ng·h/mL
[16]
  Ki: 0.0024 µM
[19]
  inhibition: 54%
[32]
  CL/F: 16.7 mL/min/kg
[33]
  Ki: 1.58 µM
[34]
  inhibition in vivo at 10 mg/kg: 54%
[20]
  fraction unbound: 0.004
[35]
  inhibition in vivo at 3 mg/kg: 29%
[21]
  microsomal CLint at 1 µM: < 10 µL/min/mg
[36]
  inhibition in vivo at 30 mg/kg: 81%
[37]
  IC50: 10 µM
[38]
  inhibition in vivo at 30 mg/kg: 52%
[39]
  inhibition in vivo at 10 mg/kg: 56%
